Source: PubChem (several laboratories)
This is one part of a sample in which hits are shown more often than they occur.
HUVEC inhibit = inhibitors of human endothelial cell proliferation | HUVEC proliferation, CellTiter-Glo luminescence, 72 h; stronger effect = lower value | viability, % at 10 µM (by protocol) | actives 1.1% (n = 86,000) | AID 648;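 active = viability at or below 30%; inactive = viability above 30%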;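 note: 100% = median luminescence of DMSO-only cell control wells on each plate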
HCT116 PTEN-null = growth suppressors of cells with PTEN tumor suppressor deletion | HCT116 PTEN-null viability, CellTiter-Glo, 60 h; stronger effect = lower value | viability, % at 10 µM | actives 1.2% (n = 140,000);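 active = viability at or below a set limit, 4 SD under the median of all tested compounds, cut at about 3.7% in these data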;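 note: PTEN knockout HCT116 line with beta catenin targeted HCT116 as companion control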
Fibroblast inh = blocks proliferation of human lung fibroblasts | viability, % at 10 µM | AID 719 | LL 47 human lung fibroblast viability, ATP luminescence; stronger effect = lower value | actives 1.1% (n = 85,000);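 active = viability at or below 50% in the single dose screen; inactive = viability above 50%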;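 note: compound exposure lasted 72 h before the ATP readout; 100% = median luminescence of untreated cell-only wells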
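Material: human lung fibroblast line LL 47, low passage; Evaluation: viability percentage against median untreated-cell control; Buffer or medium: 15% FBS in IMEM; Incubation: 72 h compound exposure at 37 °C after overnight plating; Dosing: 0.1% DMSO in all compound wells; Measured by: CellTiter-Glo luminescence.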
bCat KO growth = beta-catenin-lacking colon tumor cell growth suppression; HCT116 beta-catenin knockout viability, CellTiter-Glo, 60 h; stronger effect = lower value; viability, % at 10 µM; actives 1.5% (n = 140,000);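 active = viability at or under a set limit, the compound median less 4 SD, cut at about 6% in these data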;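 note: 0% = Hyamine 1622 control at 20 µM and 100% = untreated cell control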
H69AR inhibit = blocks growth of human H69AR lung tumor cells. viability, % at 10 µM. actives 6% (n = 85,000). AID 598. H69AR lung tumor viability, ATP luminescence, 72 h; stronger effect = lower value;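 active = viability at or below 40%; inactive = viability above 40%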;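 note: multidrug resistant small cell line overexpressing MRP-1 efflux transporter; 100% = mean luminescence of untreated control wells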
Pyk2 oligo antag = antagonists of human Pyk2 oligomerization | Q14289 | Q293 cells, Pyk2 FERM NanoBiT luminescence; stronger effect = lower value | z-score (the deposit names both 25 µM and 10 µM) | actives 0.83% (n = 99,000) | AID 1347419;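 active = Z-score of -3 or lower, scaled per plate to the spread of control and sample wells; inactive = z-score above -3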;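 note: negative z-score means lost luminescence so less FERM oligomerization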
Target sequence (Q14289 whole entry, looked up): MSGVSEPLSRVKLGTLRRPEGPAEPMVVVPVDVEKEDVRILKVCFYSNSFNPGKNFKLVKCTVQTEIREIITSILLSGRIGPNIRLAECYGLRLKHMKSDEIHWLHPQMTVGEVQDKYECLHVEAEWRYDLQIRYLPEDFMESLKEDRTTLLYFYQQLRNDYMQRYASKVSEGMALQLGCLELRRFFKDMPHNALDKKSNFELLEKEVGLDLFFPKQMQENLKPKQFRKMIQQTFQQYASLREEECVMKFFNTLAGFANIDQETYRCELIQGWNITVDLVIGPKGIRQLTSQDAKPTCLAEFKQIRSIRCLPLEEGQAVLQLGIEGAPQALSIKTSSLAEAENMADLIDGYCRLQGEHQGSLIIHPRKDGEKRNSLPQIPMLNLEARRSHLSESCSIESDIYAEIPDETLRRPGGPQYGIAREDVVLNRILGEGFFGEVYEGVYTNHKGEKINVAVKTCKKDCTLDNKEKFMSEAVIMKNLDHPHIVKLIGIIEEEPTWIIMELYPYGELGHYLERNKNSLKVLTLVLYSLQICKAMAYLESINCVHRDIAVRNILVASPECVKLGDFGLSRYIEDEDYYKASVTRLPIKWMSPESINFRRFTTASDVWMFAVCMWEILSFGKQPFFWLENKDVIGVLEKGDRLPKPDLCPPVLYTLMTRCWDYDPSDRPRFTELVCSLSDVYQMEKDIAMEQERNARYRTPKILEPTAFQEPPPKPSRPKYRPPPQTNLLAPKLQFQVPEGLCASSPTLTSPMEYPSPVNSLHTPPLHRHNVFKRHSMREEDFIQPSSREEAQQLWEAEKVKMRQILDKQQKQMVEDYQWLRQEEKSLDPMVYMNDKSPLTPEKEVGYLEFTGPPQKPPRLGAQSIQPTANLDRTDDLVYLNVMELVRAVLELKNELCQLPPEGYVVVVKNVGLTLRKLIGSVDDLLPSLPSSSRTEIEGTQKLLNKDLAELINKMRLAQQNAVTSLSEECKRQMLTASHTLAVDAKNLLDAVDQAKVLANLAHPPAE
Active calls of the source: *; . = no result given.

SMILES	HUVEC inhibit	HCT116 PTEN-null	Fibroblast inh	bCat KO growth	H69AR inhibit	Pyk2 oligo antag
Cc1cccc(N2CCN(C(=O)COc3cc(=O)n(C)c4ccccc34)CC2)c1C	81.5	71.7	98.2	81.3	78.2	-0.44
CC(C)OC(=O)CC(=O)CSc1nc2c(cc1C#N)CCCC2	89.3	56.3	102.0	62.2	68.2	0.65
COc1ccc(OC)c(C(=O)c2coc3ccc(O)cc23)c1	77.9	105.6	98.6	97.5	24.1*	-1.36
COc1ccc(S(=O)(=O)Nc2cc(Cl)ccc2OC)cc1	38.8	18.3	51.6	18.5	19.3*	-0.09
CC1CCc2nc(NC(=O)CSc3nc4ccccc4o3)sc2C1 (configuration not stated)	62.9	84.2	88.2	86.1	30.6*	1.95
Cc1ccc(Cl)cc1NC(=O)CSC(N)=O	83.8	96.3	105.3	96.6	7.6*	0.75
CC(C)NC(=O)c1sc2nc3c(c(-c4cccs4)c2c1N)CN(C)CC3	.	91.6	.	88.3	.	-0.77
CCC1CCCCN1c1nc(-c2ccncc2)nc2ccccc12 (configuration not stated)	43.4	60.6	89.3	52.5	16.7*	-0.52
CC12CCC(C(=O)Nc3cccc4ccccc34)(C1Br)C2(C)C (configuration not stated)	.	73.1	.	87.5	.	-0.19
COc1ccc(NC(=O)CSc2nc3ccccc3c(=O)n2-c2ccc3c(c2)OCO3)c(OC)c1	76.5	75.7	119.9	62.0	9.4*	-0.99
COc1ccc(S(=O)(=O)NCCC(C)C)cc1C	100.5	95.0	88.9	88.5	84.8	-1.49
O=C(Nc1cccc2cccnc12)c1ccc(Br)o1	71.0	87.2	89.8	82.7	37.2*	-0.97
CCc1ccc(NS(=O)(=O)c2ccc(OC)c(C)c2)cc1	93.4	73.8	97.5	82.0	97.4	-3.34*
O=C(NCc1ccco1)c1sc(=S)n2c1[nH]c(=O)c1ccccc12	92.5	83.7	102.4	89.6	88.0	0.82
CCC(CO)[n+]1c(C)cc(/C=C2\Sc3ccccc3N2Cc2ccccc2)cc1C (configuration not stated)	.	1.6*	.	1.4*	.	0.11
CC(C)c1ccc(/C=C/C(=O)NC(=S)Nc2ccc(CN3CCOCC3)cc2)cc1	.	35.5	.	43.9	.	.
Cc1[nH]c2ccccc2c1/C=N/Nc1ccc([N+](=O)[O-])cc1S(=O)(=O)Nc1ccc(Cl)cc1	.	43.1	.	57.4	.	-3.36*
O=c1/c(=C/c2ccco2)sc2n1CN(c1cccc(Br)c1)CN=2	39.4	73.9	99.3	79.6	31.9*	0.82
Cc1noc(C)c1S(=O)(=O)N1CCC(C(=O)N2CCN(c3ccccc3Cl)CC2)CC1	98.2	79.4	102.4	65.3	8.4*	1.12
Cc1ccc(OCCCC(=O)Nc2ccc(Br)cc2)cc1	.	94.8	.	93.5	.	0.55
COc1ccc(-c2cc(C(=O)Nc3cc(C)n(Cc4ccc(Cl)cc4)n3)no2)cc1OC	46.3	69.7	105.7	77.5	14.5*	0.24
COc1ccccc1N1CCN(Cc2ccc(O)c3ncccc23)CC1	.	1.7*	.	3.3*	.	-0.01
CCOC(=O)c1cnc(SCc2nc(N)nc(Nc3ccc(F)cc3)n2)nc1N	99.3	45.1	90.7	51.4	36.5*	-1.21
CCOC(=O)Cn1c2ccc(OC)cc2c2nc3ccccc3nc21	75.2	60.3	80.3	46.9	23.6*	-1.13
COc1ccc(NC(=O)N(Cc2ccc3c(c2)OCO3)C2CC(=O)N(c3ccc(OC)cc3)C2=O)cc1 (configuration not stated)	87.8	83.2	97.3	87.2	39.6*	-0.88
SMILES	HUVEC inhibit	HCT116 PTEN-null	Fibroblast inh	bCat KO growth	H69AR inhibit	Pyk2 oligo antag
Cc1cccc(NC(=S)N/N=C/c2c[nH]c3ccccc23)c1	.	14.8	.	14.2	.	.
CCCC1CCc2c(sc(N)c2C(N)=O)C1 (configuration not stated)	82.1	95.7	95.0	95.2	95.5	-1.4
CN1CCN(C2=Cc3ccccc3Sc3cc(F)ccc32)CC1	69.5	19.1	94.5	20.4	45.4	-0.39
Cc1ccc(C)c(N2CCN(C(=O)CCCOc3cc(=O)n(C)c4ccccc34)CC2)c1	64.8	26.2	95.3	29.0	2.8*	-1.3
COc1ccc(C(=O)C(CN2CCCC2)c2ccccc2)cc1 (configuration not stated)	47.6	1.1*	10.4*	2.2*	1.2*	0.34
CC(=O)c1ccc(OCC(O)CN2CCN(CCN3C(=O)c4cccc5cccc(c45)C3=O)CC2)cc1 (configuration not stated)	.	36.7	.	34.6	.	.
O=C(Nc1nnc(-c2cccs2)o1)c1cccc(Oc2ccccc2)c1	61.4	10.2	87.5	19.0	38.7*	.
Cc1onc(-c2ccccc2)c1C(=O)Nc1sc2c(c1C(N)=O)CCC2	89.1	86.1	90.7	80.5	34.1*	-0.03
Oc1ccc(CN2CCCc3ccccc32)c2cccnc12	86.4	5.5	58.6	10.2	33.7*	-0.01
N#Cc1c2n(c3c(=O)n(Cc4ccc(Cl)cc4)cnc13)CCCC2	85.5	87.0	88.5	95.8	90.3	-3.51*
COc1ccc(N=C2NN=C(c3c(C)[nH]c4ccccc34)CS2)cc1	.	4.5	.	3.8*	.	.
CCOC(=O)c1cnc(SCc2nc(N)nc(Nc3ccc(C)cc3)n2)nc1N	96.8	41.4	75.9	43.4	35.2*	-1.48
O=C(NCc1ccco1)c1cnn2c(C(F)(F)F)cc(-c3cccs3)nc12	91.8	69.4	86.5	80.3	7.1*	-0.66
CC(C)(C)C(=O)/C=c1\[nH]c(=O)/c(=C\c2ccc(C#N)cc2)s1	64.6	29.7	79.6	29.3	59.5	-1.36
CCOc1ccc(NC(=S)NC(C)c2cccs2)cc1 (configuration not stated)	.	92.5	.	87.1	.	.
O=C(Nc1ccc(Cl)cc1C(=O)Nc1ccncc1)c1ccco1	72.7	78.5	69.6	68.0	35.8*	-0.5
Cc1ccc[n+](C(C)C(=O)Nc2ccc(C)c([N+](=O)[O-])c2)c1 (configuration not stated)	.	89.6	.	89.6	.	0.91
COc1ccc2nc(SCC(=O)Nc3ccc4sc(C)nc4c3)c(C#N)cc2c1	.	7.6	.	24.9	.	-0.8
CCCOc1ccc2nc(NC(=O)OC)[nH]c2c1	33.4	13.6	49.5*	9.6	30.8*	.
CCn1c(=O)cc(SCC(=O)NCc2ccc(C)o2)c2ccccc21	60.1	90.5	82.6	82.4	100.8	-0.2
CCOc1ccc(NC(=NCc2ccc3c(c2)OCO3)SC2CC(=O)N(c3ccccc3)C2=O)cc1 (configuration not stated)	52.7	69.3	83.5	70.3	34.7*	0.06
Cc1cc(N2C(=O)NC(=O)CC2C)c(C)cc1C(C)C (configuration not stated)	.	98.2	.	94.1	.	-0.86
CN(C)S(=O)(=O)c1ccc(C(=O)Nc2nc(-c3cc4ccccc4o3)cs2)cc1	.	54.6	.	48.8	.	.
CCOc1cc(NC(=S)NCCCN2CCOCC2)c(OCC)cc1NC(=O)CC(C)C	.	110.5	.	87.3	.	0.9
c1ccc(Nc2ccccn2)cc1	85.3	98.3	100.7	99.5	91.3	0.26
